Data on 23 compounds can be found in publication PMC3328401 (Journal of Medicinal Chemistry, 2012).

In one data set the test system is OVCAR-3 cells. Nature of the data set: Subcellular distribution of 125I-labeled reagents. As to conditions: for ^125I in cytoplasm, 24 hours / ^125I in nucleus, 24 hours: 1 h incubation then 24 h in fresh nonradioactive medium; for ^125I in cytoplasm, 1 hour / ^125I in nucleus, 1 hour: 1 h incubation, 55.5 kBq/mL. Type of data set: cell-based, human. A digest of the protocol:
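OVCAR-3 cells were kept in RPMI-1640 with insulin, 2 mM L-glutamine and 20% FBS and expanded as intraperitoneal xenografts in athymic nude mice. Cells in six T150 flasks attached overnight, then were exposed 1 h to ¹²⁵I compound (55.5 kBq/mL). Three flasks were processed immediately and three after 24 h in fresh medium. Cells were trypsinized, counted, fractionated into nuclear/cytoplasmic compartments and gamma-counted.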

The nature of data set [1]: Solubility in aqueous media. As to conditions: aqueous media / water.
Data set [2] in a line: Chemical hydrolysis of cycloSal phosphate triesters in phosphate buffer. Type of data set: physicochemical. As to conditions: phosphate buffer 50 mM, pH 7.3, 37°C, ~15% acetonitrile.

Molecules are shown by their SMILES. Where only a bound is given, the exact number is not on record here.

For `O=c1[nH]c(=O)n([C@H]2C[C@H](O)[C@@H](COP3(=O)OCc4ccccc4O3)O2)cc1[125I]` (stereo partly shown) [6b, 5-[^125I]-Iodo-5′-O-cycloSaligenyl-2′-deoxyuridine Monophosphate], in the data set with OVCAR-3 cells, the “^125I in cytoplasm, 24 hours” value is recorded as 7.3 (1.0) cpm/10^3 cells (std dev); the “^125I in nucleus, 24 hours” value is given as 39.4 (5.8) cpm/10^3 cells (std dev); the “^125I in cytoplasm, 1 hour” value is reported as 20.2 (3.2) cpm/10^3 cells (std dev); the “^125I in nucleus, 1 hour” value was 5.7 (1.6) cpm/10^3 cells (std dev).
Take `CC(C)(C)c1cc(C(C)(C)C)c2c(c1F)COP(=O)(O[C@H]1C[C@H](n3cc([125I])c(=O)[nH]c3=O)O[C@@H]1CO)O2` (stereo partly shown) [14b, 5-[^125I]-Iodo-3′-O-(cyclo-3,5-di-(tert-butyl)-6-fluoroSaligenyl)-2′-deoxyuridine Monophosphate]: in the data set on OVCAR-3 cells, the “^125I in cytoplasm, 24 hours” value is 2.7 (0.4) cpm/10^3 cells (std dev); the “^125I in nucleus, 24 hours” value is given as 66.7 (8.4) cpm/10^3 cells (std dev); the “^125I in cytoplasm, 1 hour” value is reported as 62.5 (4.3) cpm/10^3 cells (std dev); the “^125I in nucleus, 1 hour” value is recorded as 4.3 (0.3) cpm/10^3 cells (std dev).
With `O=c1[nH]c(=O)n([C@H]2C[C@H](OP3(=O)OCc4ccccc4O3)[C@@H](CO)O2)cc1[125I]` (stereo partly shown) [12b, 5-[^125I]-Iodo-3′-O-cycloSaligenyl-2′-deoxyuridine Monophosphate], in the data set on OVCAR-3 cells, the “^125I in cytoplasm, 24 hours” value was 2.7 (0.3) cpm/10^3 cells (std dev); the “^125I in nucleus, 24 hours” value was 30.2 (5.3) cpm/10^3 cells (std dev); the “^125I in cytoplasm, 1 hour” value is 7.2 (0.7) cpm/10^3 cells (std dev); the “^125I in nucleus, 1 hour” value was 2.1 (0.2) cpm/10^3 cells (std dev).
`CC(C)(C)c1cc(C(C)(C)C)c2c(c1F)COP(=O)(OC[C@H]1O[C@@H](n3cc(I)c(=O)[nH]c3=O)C[C@@H]1F)O2` (stereo partly shown) [compound 24, 5-Iodo-5′-O-[cyclo-3,5-Di-(tert-butyl)-6-fluoroSaligenyl]-3′-fluoro-2′,3′-dideoxyuridine Monophosphate]: the “solubility” value in data set [1] is “lower water solubility”.
With `CC(C)(C)c1cc(C(C)(C)C)c2c(c1F)COP(=O)(OC[C@H]1O[C@@H](n3cc(I)c(=O)[nH]c3=O)C[C@@H]1O)O2` (stereo partly shown) [8-fast, 5-Iodo-5′-O-[cyclo-3,5-di-(tert-butyl)-6-fluoroSaligenyl]-2′-deoxyuridine Monophosphate], in data set [2], the “k (rate of hydrolysis)” value is 0.000241 min⁻¹.
Regarding `CC(C)(C)c1cc(C(C)(C)C)c2c(c1F)COP(=O)(OC[C@H]1O[C@@H](n3cc(I)c(=O)[nH]c3=O)C[C@@H]1F)O2` (stereo partly shown) [24-fast, 5-Iodo-5′-O-[cyclo-3,5-Di-(tert-butyl)-6-fluoroSaligenyl]-3′-fluoro-2′,3′-dideoxyuridine Monophosphate], the “k (rate of hydrolysis)” value in data set [2] stood at 0.000292 min⁻¹.
`CC(C)(C)c1cc(C(C)(C)C)c2c(c1F)COP(=O)(OC[C@H]1O[C@@H](n3cc([125I])c(=O)[nH]c3=O)C[C@@H]1O)O2` (stereo partly shown) [8b, 5-[^125I]-Iodo-5′-O-[cyclo-3,5-di-(tert-butyl)-6-fluoroSaligenyl]-2′-deoxyuridine Monophosphate]: in the data set on OVCAR-3 cells, the “^125I in cytoplasm, 24 hours” value is on record as 3.2 (0.01) cpm/10^3 cells (std dev); the “^125I in nucleus, 24 hours” value is recorded as 92.2 (5.0) cpm/10^3 cells (std dev); the “^125I in cytoplasm, 1 hour” value was 88.3 (5.4) cpm/10^3 cells (std dev); the “^125I in nucleus, 1 hour” value is recorded as 7.9 (0.4) cpm/10^3 cells (std dev). Further, in the data set on OVCAR-3 cells (OVCAR-3, 24 h), the “retained radioactivity, more than 6b” value is given as above 230% and the “retained radioactivity, more than 7b” value is ~ 360%.
Consider `CC(C)(C)c1cc(C(C)(C)C)c2c(c1F)COP(=O)(O[C@H]1C[C@H](n3cc(I)c(=O)[nH]c3=O)O[C@@H]1CO)O2` (stereo partly shown) [14-fast, 5-Iodo-3′-O-[cyclo-3,5-di-(tert-butyl)-6-fluoroSaligenyl]-2′-deoxyuridine Monophosphate], for which the “k (rate of hydrolysis)” value in data set [2] came to 0.000766 min⁻¹.
For the compound `Cc1cccc2c1OP(=O)(O[C@H]1C[C@H](n3cc(I)c(=O)[nH]c3=O)O[C@@H]1CO)OC2` (stereo partly shown) [13-fast, 5 - Iodo-3′-O-cyclo(3-methylSaligenyl)-2′-deoxyuridine Monophosphate], the “k (rate of hydrolysis)” value in data set [2] is 0.000946 min⁻¹.
For `Cc1cccc2c1OP(=O)(OC[C@H]1O[C@@H](n3cc([125I])c(=O)[nH]c3=O)C[C@@H]1OP1(=O)OCc3cccc(C)c3O1)OC2` (stereo partly shown) [10b], in the data set on OVCAR-3 cells, the “^125I in cytoplasm, 24 hours” value is 13.4 (3.3) cpm/10^3 cells (std dev); the “^125I in nucleus, 24 hours” value is recorded as 24.5 (5.4) cpm/10^3 cells (std dev); the “^125I in cytoplasm, 1 hour” value is on record as 97.1 (14.6) cpm/10^3 cells (std dev); the “^125I in nucleus, 1 hour” value is 6.0 (0.9) cpm/10^3 cells (std dev).
For the compound `Cc1cccc2c1OP(=O)(OC[C@H]1O[C@@H](n3cc([125I])c(=O)[nH]c3=O)C[C@@H]1O)OC2` (stereo partly shown) [7b, 5-[^125I]-Iodo-5′-O-cyclo(3-methylSaligenyl)-2′-deoxyuridine Monophosphate], in the data set on OVCAR-3 cells, the “^125I in cytoplasm, 24 hours” value was 1.6 (0.5) cpm/10^3 cells (std dev); the “^125I in nucleus, 24 hours” value was 25.9 (7.1) cpm/10^3 cells (std dev); the “^125I in cytoplasm, 1 hour” value is 11.7 (1.7) cpm/10^3 cells (std dev); the “^125I in nucleus, 1 hour” value is 4.5 (1.0) cpm/10^3 cells (std dev).
As for `Cc1cccc2c1OP(=O)(O[C@H]1C[C@H](n3cc(I)c(=O)[nH]c3=O)O[C@@H]1CO)OC2` (stereo partly shown) [13-slow, 5 - Iodo-3′-O-cyclo(3-methylSaligenyl)-2′-deoxyuridine Monophosphate], the “k (rate of hydrolysis)” value in data set [2] came to 0.000813 min⁻¹.
Take `CC(C)(C)c1cc(C(C)(C)C)c2c(c1F)COP(=O)(O[C@H]1C[C@H](n3cc(I)c(=O)[nH]c3=O)O[C@@H]1CO)O2` (stereo partly shown) [compound 14, 5-Iodo-3′-O-[cyclo-3,5-di-(tert-butyl)-6-fluoroSaligenyl]-2′-deoxyuridine Monophosphate]: the “solubility” value in data set [1] is “lower water solubility”.
On to `CC(C)(C)c1cc(C(C)(C)C)c2c(c1F)COP(=O)(O[C@H]1C[C@H](n3cc(I)c(=O)[nH]c3=O)O[C@@H]1CO)O2` (stereo partly shown) [14-slow, 5-Iodo-3′-O-[cyclo-3,5-di-(tert-butyl)-6-fluoroSaligenyl]-2′-deoxyuridine Monophosphate], for which the “k (rate of hydrolysis)” value in data set [2] stood at 0.000667 min⁻¹.
For `CC(C)(C)c1cc(C(C)(C)C)c2c(c1F)COP(=O)(OC[C@H]1O[C@@H](n3cc([125I])c(=O)[nH]c3=O)C[C@@H]1F)O2` (stereo partly shown) [24b, 5-[^125I]-Iodo-5′-O-[cyclo-3,5-Di-(tert-butyl)-6-fluoroSaligenyl]-3′-fluoro-2′,3′-dideoxyuridine], in data set [1], the “solubility” value is given as “low solubility”.
For `O=c1[nH]c(=O)n([C@H]2C[C@H](OP3(=O)OCc4ccccc4O3)[C@@H](COP3(=O)OCc4ccccc4O3)O2)cc1[125I]` (stereo partly shown) [9b], in the data set on OVCAR-3 cells, the “^125I in cytoplasm, 24 hours” value is on record as 37.3 (10.0) cpm/10^3 cells (std dev); the “^125I in nucleus, 24 hours” value is listed as 18.1 (3.9) cpm/10^3 cells (std dev); the “^125I in cytoplasm, 1 hour” value is recorded as 97.6 (10.0) cpm/10^3 cells (std dev); the “^125I in nucleus, 1 hour” value is listed as 6.4 (0.5) cpm/10^3 cells (std dev).
As to `O=c1[nH]c(=O)n([C@H]2C[C@H](OP3(=O)OCc4ccccc4O3)[C@@H](CO)O2)cc1I` (stereo partly shown) [12-fast, 5-Iodo-3′-O-cycloSaligenyl-2′-deoxyuridine Monophosphate], the “k (rate of hydrolysis)” value in data set [2] came to 0.00205 min⁻¹.
With `Cc1cccc2c1OP(=O)(O[C@H]1C[C@H](n3cc([125I])c(=O)[nH]c3=O)O[C@@H]1CO)OC2` (stereo partly shown) [13b, 5-[^125I]-Iodo-3′-O-cyclo(3-methylSaligenyl)-2′-deoxyuridine Monophosphate], in the data set with OVCAR-3 cells, the “^125I in cytoplasm, 24 hours” value was 1.4 (0.3) cpm/10^3 cells (std dev); the “^125I in nucleus, 24 hours” value is 15.7 (2.2) cpm/10^3 cells (std dev); the “^125I in cytoplasm, 1 hour” value was 6.2 (0.6) cpm/10^3 cells (std dev); the “^125I in nucleus, 1 hour” value is 2.0 (0.2) cpm/10^3 cells (std dev).
For the compound `CC(C)(C)c1cc(C(C)(C)C)c2c(c1F)COP(=O)(OC[C@H]1O[C@@H](n3cc(I)c(=O)[nH]c3=O)C[C@@H]1O)O2` (stereo partly shown) [8-slow, 5-Iodo-5′-O-[cyclo-3,5-di-(tert-butyl)-6-fluoroSaligenyl]-2′-deoxyuridine Monophosphate], the “k (rate of hydrolysis)” value in data set [2] was found to be 0.000188 min⁻¹.
With `CC(C)(C)c1cc(C(C)(C)C)c2c(c1F)COP(=O)(OC[C@H]1O[C@@H](n3cc([125I])c(=O)[nH]c3=O)C[C@@H]1F)O2` (stereo partly shown) [24b-fast, 5-[^125I]-Iodo-5′-O-[cyclo-3,5-Di-(tert-butyl)-6-fluoroSaligenyl]-3′-fluoro-2′,3′-dideoxyuridine], in data set [2], the “k (rate of hydrolysis)” value stood at 0.000301 min⁻¹.
On the same count and under the same terms, the figure for `O=c1[nH]c(=O)n([C@H]2C[C@H](OP3(=O)OCc4ccccc4O3)[C@@H](CO)O2)cc1I` (stereo partly shown) [12-slow, 5-Iodo-3′-O-cycloSaligenyl-2′-deoxyuridine Monophosphate] is 0.00164 min⁻¹.
As to `CC(C)(C)c1cc(C(C)(C)C)c2c(c1F)COP(=O)(OC[C@H]1O[C@@H](n3cc(I)c(=O)[nH]c3=O)C[C@@H]1O)O2` (stereo partly shown) [compound 8, 5-Iodo-5′-O-[cyclo-3,5-di-(tert-butyl)-6-fluoroSaligenyl]-2′-deoxyuridine Monophosphate], in data set [1], the “solubility” value was “lower water solubility”.
On to `CC(C)(C)c1cc(C(C)(C)C)c2c(c1F)COP(=O)(OC[C@H]1O[C@@H](n3cc(I)c(=O)[nH]c3=O)C[C@@H]1F)O2` (stereo partly shown) [24-slow, 5-Iodo-5′-O-[cyclo-3,5-Di-(tert-butyl)-6-fluoroSaligenyl]-3′-fluoro-2′,3′-dideoxyuridine Monophosphate], for which, in data set [2], the “k (rate of hydrolysis)” value came to 0.000222 min⁻¹.
